Experimental data: ChEMBL document CHEMBL1777721, “Phenolic compounds with NF-κB inhibitory effects from the fungus Phellinus baumii” (Bioorg Med Chem Lett, 2011); call rule not given here

Columns and labels:
[1] = Inhibition of basal NF-kappaB-dependent reporter gene transcription in androgen-insensitive human PC3 cells
LNCaP = test: Inhibition of LPS-induced NF-kappaB-dependent reporter gene transcription in androgen-sensitive human LNCap cells; type: cell-based; conditions: for inhibition: dose or concentration not given here
Method in brief: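 Luciferase NF-κB reporter assay in androgen-sensitive LNCaP prostate cancer cells. Cells were pretreated with the test compound, then stimulated with LPS to activate NF-κB. Reporter activity was read at three concentrations and expressed as percent reduction of the LPS-induced signal.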

[2] = Homo sapiens, PC-3, read-out: IC50

Structure (SMILES)	IC50 [1, 2] [µM]	Activity (LNCaP)	inhibition (LNCaP) [%]	IC50 ([1]; pc-3)
O=C(O)/C(=C\c1ccc(O)c(O)c1)c1c(O)cc(/C=C/c2ccc(O)c(O)c2)oc1=O [PHELLIBAUMIN D]	74.6			
COc1cc2c(c(O)c1Cc1ccccc1O)C(=O)C[C@H](c1ccc(O)cc1)O2	36.4	Dose-dependent effect	35	
COc1cc(O)c2c(c1Cc1ccccc1O)O[C@H](c1ccc(O)cc1)CC2=O	22.5			
O=c1oc2cc(O)c1-c1cc(O)c(O)cc1/C=C/c1cc3c(c(=O)o1)[C@H](c1cc(O)c(c(=O)o1)-c1cc(O)c(O)cc1/C=C/c1cc4c(c(=O)o1)[C@H]2[C@@H](c1ccc(O)c(O)c1)O4)[C@@H](c1ccc(O)c(O)c1)O3 [PHELLIGRIDIMER A]				Not Active
O=c1oc(/C=C/c2ccc(O)c(O)c2)cc2oc3cc(O)c(O)cc3c12 [PHELLIBAUMIN A]	53			
COc1cc2c(c(O)c1Cc1ccccc1O)C(=O)C[C@@H](c1ccc(O)cc1)O2	36.4			
O=c1oc(/C=C/c2ccc(O)c(O)c2)cc(O)c1/C(=C/c1ccc(O)c(O)c1)c1cc2oc(=O)c3cc(O)c(O)cc3c2c(=O)o1 [PHELLIBAUMIN C]	62.3			
O=c1oc2cc(-c3c(-c4ccc(O)c(O)c4)oc4cc(/C=C/c5ccc(O)c(O)c5)oc(=O)c34)oc(=O)c2c2cc(O)c(O)cc12 [PHELLIGRIDIN H]	84.9			
COc1cc(O)c2c(c1Cc1ccccc1O)O[C@@H](c1ccc(O)cc1)CC2=O [METHYLPHELLIGRIN B]	22.5	Dose-dependent effect	62.5	
O=C1C[C@H](c2ccc(O)cc2)Oc2cc(O)c(Cc3ccccc3O)c(O)c21 [PHELLIGRIN A]	54.5	Dose-dependent effect	18.4	
O=C1C[C@@H](c2ccc(O)cc2)Oc2cc(O)c(Cc3ccccc3O)c(O)c21	54.5			
CC(=O)/C(=C\c1ccc(O)c(O)c1)c1c(O)cc(/C=C/c2ccc(O)c(O)c2)oc1=O [INTERFUNGIN B]	71.2			
O=C(O)CC1Oc2cc(/C=C/c3ccc(O)c(O)c3)oc(=O)c2-c2cc(O)c(O)cc21 (stereo not given) [PHELLIBAUMIN B]	41.4			
CCOC(=O)/C(=C\c1ccc(O)c(O)c1)c1c(O)cc(/C=C/c2ccc(O)c(O)c2)oc1=O [PHELLIBAUMIN E]	52.9			
